In PMC3966939 (Stroke; a journal of cerebral circulation, 2014):

How the values were obtained:
[1] = tested on: rat model of embolic middle cerebral artery occlusion (MCAO); experiment: Incidence of gross hemorrhage on H&E stained coronal sections; type: in vivo; conditions: treatment started 4h after MCAO; H&E sections 7 days after MCAO
Method in brief: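 In embolic-MCAO male Wistar rats, treatment began 1 or 4 h after occlusion. The peptide was given at 0.8 mg/kg/day (IA for 2 h, then SC pump for 3 days), with or without IV tPA 10 mg/kg at 4 h. Rats were killed at day 7. Seven H&E coronal sections per animal were scored for blood visible to the unaided eye, expressed as group percentage. Fisher exact test was applied.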

[2] = tested on: rat model of embolic middle cerebral artery occlusion (MCAO); experiment: MRI measurement of ischemic lesion; type: in vivo; conditions: treatment started 4h after MCAO; MRI at 1, 72 and 144 h after MCAO; n=10/group
Method in brief: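 Rats received IV tPA (10 mg/kg) alone or tPA plus peptide, starting 4 h after embolic MCAO. Imaging was done on a 7 T scanner with T2-weighted and diffusion-weighted images at 1, 72 and 144 h. Ischemic area was taken from the T2 map using a threshold of two SD above the contralateral hemisphere. Groups were compared by one-way ANOVA.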

TGF-β1 = experiment: Immunohistochemistry: TGF-β1 immunoreactive vessels; type: in vivo, rat; conditions: treatment 4h after MCAO, 24h; compared to the saline treatment
Method in brief: (§1)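 Embolic-MCAO male Wistar rats were treated 4 h after stroke onset with one of three regimens: IV tPA (10 mg/kg) alone, tPA plus peptide (0.8 mg/kg/day, IA then SC pump), or saline (n=4–6). Rats were killed 24 h after treatment began. Frozen 8 μm coronal sections (bregma −0.4 to −1.4 mm) were immunostained, and immunoreactive vessels in ischemic brain were counted. One-way ANOVA with Hochberg adjustment was used.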

p-Smad2/3 = experiment: Immunohistochemistry: p-Smads2/3 immunoreactive vessels; type: in vivo, rat; conditions: treatment 4h after MCAO, 24h; compared to the saline treatment
Method in brief: as §1

PAI-1 = experiment: Immunohistochemistry: PAI-1 immunoreactive vessels; type: in vivo, rat; conditions: treatment 4h after MCAO, 24h; double immunostaining
Method in brief: as §1

NF-κB (p65) = experiment: Immunohistochemistry: p65 immunoreactive vessels; type: in vivo, rat; conditions: treatment 4h after MCAO, 24h; ipsilateral hemisphere
Method in brief: as §1

tissue plasminogen activator [tPA] was tested, and the “incidence of gross hemorrhage” value [1] was 38%, the “ischemic lesion by MRI (T2)” value [2] was “increased over 144h” and the “density of TGF-β1 immunoreactive vessels” value (TGF-β1) was “failed to reduce the densities”. The “density of p-Smads2/3 immunoreactive vessels” value (p-Smad2/3) was “failed to reduce the densities”, the “PAI-1 immunoreactive vessel density” value (PAI-1) was “further increased” and the p65 immunoreactive vessels (NF-κB (p65)) was “augmented”.
